In ChEMBL document CHEMBL3351780, “Novel hybrids of metronidazole and quinolones: synthesis, bioactive evaluation, cytotoxicity, preliminary antimicrobial mechanism and effect of metal ions on their transportation by human serum albumin” (Eur J Med Chem, 2014):
Converted amounts (≈) assume the structure as drawn.

Legend:
Streptococcus pneumoniae = assay: Antibacterial activity against Streptococcus pneumoniae by two-fold serial dilution method; assay type: functional
Outline: (§1)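 Standard two-fold serial dilution in 96-well microtest plates following NCCLS. Top dilutions printed as 32, 16, 8, 4, 2, 1, 0.5 ug/mL. Wells inoculated and held at 37 °C for 24 h. Growth judged visually and by spectrophotometer, in triplicate. MIC is the lowest concentration giving complete growth inhibition.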

Micrococcus luteus = assay: Antibacterial activity against Micrococcus luteus by two-fold serial dilution method; assay type: functional; outline: as §1
Albumin [1] = biological target: T1, Albumin (Homo sapiens, UniProt P02768); assay: Drug transport index, ratio of Kb to K0 for human serum albumin by fluorescence spectrophotometry in presence of Mg2+; assay type: ADME
Outline: (§2)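 HSA in Tris-HCl (0.05 M Tris, 0.15 M NaCl, pH 7.4) with compound, in the presence of CaCl2, KCl, MgCl2 or NiCl2. Fluorescence was excited at 295 nm and emission recorded from 300 to 450 nm at 298 K, with 2.5 nm slits. Binding constants with the metal ion (Kb) and without it (K0) were expressed as Kb/K0.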

Albumin [2] = biological target: T1, Albumin; assay: Binding affinity to human serum albumin by fluorescence spectrophotometry in presence of K+; assay type: ADME; settings: isolated protein
Outline: (§3)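 HSA-compound fluorescence measured in Tris-HCl (0.05 M Tris, 0.15 M NaCl, pH 7.4) with added metal chloride (CaCl2, KCl, MgCl2 or NiCl2). Excitation 295 nm, emission 300-450 nm, 298 K, 2.5 nm slits. The metal-ion effect is expressed as the ratio Kb/K0.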

Bacillus spizizenii = assay: Antibacterial activity against Bacillus subtilis ATCC 6633 by two-fold serial dilution method; assay type: functional; outline: as §1
Staphylococcus aureus [3] = assay: Antibacterial activity against methicillin-resistant Staphylococcus aureus N315 by two-fold serial dilution method; assay type: functional
Outline: (§4)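 MIC read as the lowest concentration giving complete growth inhibition. Two-fold serial dilutions were made in 96-well plates following NCCLS, giving a series down to 0.5 µg/mL (…32, 16, 8, 4, 2, 1, 0.5). Plates were inoculated and incubated at 37 °C for 24 h. A DMSO-with-inoculum control without drug was included. Growth was monitored visually and spectrophotometrically, in triplicate.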

Escherichia coli = assay: Antibacterial activity against Escherichia coli DH52 by two-fold serial dilution method; assay type: functional; outline: as §1
Albumin [4] = biological target: T1, Albumin; assay: Drug transport index, ratio of Kb to K0 for human serum albumin by fluorescence spectrophotometry in presence of […]; assay type: ADME; outline: as §2
[5] = Cytotoxicity against human LO2 cells assessed as inhibition of cell viability at 8 ug/ml after 24 hrs by MTT assay; assay type: cell-based, L02; settings: read-out: INH
Outline: (§5)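 LO2 hepatocytes were plated and left to attach for 24 h. DMSO stocks were diluted in medium and added, and cells were cultured for 24 h at 37 °C in humidified 5% CO2. MTT absorbance read at 490 nm. Three parallels. Inhibition computed as percent reduction of viable cells against drug-free control.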

[6] = Antibacterial activity against Eberthella typhosa by two-fold serial dilution method; assay type: functional; outline: as §4
Saccharomyces cerevisiae = assay: Antifungal activity against Saccharomyces cerevisiae after 24 hrs by microbroth dilution method; assay type: functional
Outline: (§6)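 Spore suspension prepared in sterile distilled water from one-day-old cultures on Sabouraud agar, final 1-5 x 10^3 spores/mL. Compounds were serially diluted in RPMI 1640 to give eleven dilutions. Incubation at 35 °C for 24 h. Growth read visually and spectrophotometrically, in triplicate. MIC is the lowest concentration with complete inhibition.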

Shigella dysenteriae = assay: Antibacterial activity against Shigella dysenteriae by two-fold serial dilution method; assay type: functional; outline: as §4
Albumin [7] = biological target: T1, Albumin; assay: Drug transport index, ratio of Kb to K0 for human serum albumin by fluorescence spectrophotometry in presence of Ni2+; assay type: ADME; outline: as §2
[8] = Cytotoxicity against human A549 cells assessed as cell viability at 256 ug/ml after 24 hrs by CCK-8 assay; assay type: cell-based; settings: read-out: Activity
Outline: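 A549 cells were plated and allowed to attach for 24 h, then medium with the compound was added. The compound came from DMSO stocks diluted in medium to 8, 16, 32, 64, 128 and 256 µg/mL. Cells were kept at 37 °C in 5% CO2. Viability was read by CCK-8 absorbance at 450 nm against a drug-free control, three replicates.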

Pichia norvegensis = assay: Antifungal activity against Candida mycoderma after 24 hrs by microbroth dilution method; assay type: functional
[9] = Aqueous solubility of the compound by UV-spectrophotometry; assay type: physicochemical
Albumin [10] = biological target: T1, Albumin; assay: Drug transport index, ratio of Kb to K0 for human serum albumin by fluorescence spectrophotometry in presence of Ca2+; assay type: ADME; outline: as §2
[11] = Cytotoxicity against human LO2 cells assessed as inhibition of cell viability at 128 ug/ml after 24 hrs by MTT assay; assay type: cell-based, L02; settings: read-out: INH
Outline: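 Human hepatocyte LO2 cells were plated, attached for 24 h, then exposed to the compound diluted in medium from DMSO stock, at 37 °C in 5% CO2. Viability was read by MTT at 490 nm. Inhibition was calculated as the percent reduction of viable cells versus a drug-free control, mean of three parallels.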

Calf thymus DNA = assay: Binding affinity to calf thymus DNA by UV-vis spectroscopy; assay type: nucleic-acid assay; settings: Bos taurus
Outline: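 Calf thymus DNA held at a fixed concentration and titrated with increasing amounts of the compound. UV-vis absorption spectra were recorded at room temperature in 1.0 cm quartz cells, following the DNA band at 260 nm.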

Albumin [12] = biological target: T1, Albumin; assay: Binding affinity to human serum albumin by fluorescence spectrophotometry in presence of Ni2+; assay type: ADME; settings: isolated protein; outline: as §3
[13] = Cytotoxicity against human LO2 cells assessed as inhibition of cell viability at 16 ug/ml after 24 hrs by MTT assay; assay type: cell-based, L02; settings: read-out: INH; outline: as §5
[14] = Octanol-water partition co-efficient, log P of the compound by shake flask method; assay type: physicochemical
Cyberlindnera jadinii = assay: Antifungal activity against Candida utilis after 24 hrs by microbroth dilution method; assay type: functional; settings: Williopsis jadinii; outline: as §6
[15] = Cytotoxicity against human LO2 cells assessed as inhibition of cell viability at 64 ug/ml after 24 hrs by MTT assay; assay type: cell-based, L02; settings: read-out: INH; outline: as §5
Albumin [16] = biological target: T1, Albumin; assay: Binding affinity to human serum albumin by fluorescence spectrophotometry in presence of Mg2+; assay type: ADME; settings: isolated protein; outline: as §3
Albumin [17] = biological target: T1, Albumin; assay: Binding affinity to human serum albumin by fluorescence spectrophotometry; assay type: ADME; settings: isolated protein
Outline: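 HSA dissolved in Tris-HCl buffer (0.05 M Tris, 0.15 M NaCl, pH 7.4). Fluorescence emission scanned 300-450 nm at 298 K with excitation at 295 nm, 2.5 nm slits and 1.0 cm quartz cells.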

Candida albicans = assay: Antifungal activity against Candida albicans ATCC 76615 after 24 hrs by microbroth dilution method; assay type: functional; settings: ATCC 76615, 24 h; outline: as §6
Albumin [18] = biological target: T1, Albumin; assay: Binding affinity to human serum albumin by fluorescence spectrophotometry in presence of Ca2+; assay type: ADME; settings: isolated protein; outline: as §3
[19] = Cytotoxicity against human LO2 cells assessed as inhibition of cell viability at 32 ug/ml after 24 hrs by MTT assay; assay type: cell-based, L02; settings: read-out: INH; outline: as §5
[20] = Dissociation constant, pKa of the compound by UV-spectroscopy; assay type: physicochemical
Outline: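 DMSO stock at 4.0 × 10^-3 mol/L added to 2 mL of buffer, then shaken 10 min at room temperature. Buffers were acetate (pH 4.0–5.0), MES (5.5–6.5), HEPES (7.0–8.0) and CHES (8.5–9.4), each from 500 mM stocks. Scans ran 210–400 nm and were normalized. Absolute differences from the acid spectrum were summed at 244 and 308 nm, plotted against pH and fitted to obtain pKa.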

Pseudomonas aeruginosa = assay: Antibacterial activity against Pseudomonas aeruginosa by two-fold serial dilution method; assay type: functional; outline: as §1
Staphylococcus aureus [21] = assay: Antibacterial activity against Staphylococcus aureus ATCC 25923 by two-fold serial dilution method; assay type: functional; outline: as §1

T1 sequence (P02768 whole entry): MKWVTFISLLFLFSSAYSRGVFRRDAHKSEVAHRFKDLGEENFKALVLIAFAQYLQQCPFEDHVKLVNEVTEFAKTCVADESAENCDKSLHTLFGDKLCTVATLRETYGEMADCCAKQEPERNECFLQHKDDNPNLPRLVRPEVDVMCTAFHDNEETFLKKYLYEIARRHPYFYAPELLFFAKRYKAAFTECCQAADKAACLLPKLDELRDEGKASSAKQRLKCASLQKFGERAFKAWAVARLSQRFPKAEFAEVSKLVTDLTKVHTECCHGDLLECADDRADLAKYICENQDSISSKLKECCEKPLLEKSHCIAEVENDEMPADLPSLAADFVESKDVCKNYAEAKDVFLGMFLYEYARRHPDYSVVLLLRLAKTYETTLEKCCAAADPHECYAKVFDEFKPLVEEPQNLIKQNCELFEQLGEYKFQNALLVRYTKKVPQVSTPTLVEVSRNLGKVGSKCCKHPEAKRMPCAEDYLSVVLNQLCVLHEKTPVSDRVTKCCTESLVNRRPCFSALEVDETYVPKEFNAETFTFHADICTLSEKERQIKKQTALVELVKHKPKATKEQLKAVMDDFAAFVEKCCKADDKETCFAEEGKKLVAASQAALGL

`Cc1ncc([N+](=O)[O-])n1CC(O)Cn1cc(C(=O)O)c(=O)c2ccc(C(F)(F)F)cc21` (configuration not stated) gave an MIC (Streptococcus pneumoniae) of 4 µg/mL (≈ 9.08 µM), an MIC (Micrococcus luteus) of 1 µg/mL (≈ 2.27 µM) and a Ratio (Albumin [1]) of 0.91. The Kb (Albumin [2]) was 3.42 ×10⁴ L/mol, the MIC (Bacillus spizizenii) was 4 µg/mL (≈ 9.08 µM) and the MIC (Staphylococcus aureus [3]) was 1 µg/mL (≈ 2.27 µM). It also gave an MIC (Escherichia coli) of 0.5 µg/mL (≈ 1.14 µM), a Ratio (Albumin [4]) of 1.51 and a cytotoxicity at 24 h, 8 ug/ml [5] of 3.6%. For the same molecule, the MIC [6] was 8 µg/mL (≈ 18.2 µM), the MIC (Saccharomyces cerevisiae) was 64 µg/mL (≈ 145 µM) and the MIC (Shigella dysenteriae) was 0.5 µg/mL (≈ 1.14 µM). The Ratio (Albumin [7]) was 1.02, the viability at 24 h, 256 ug/ml [8] was > 83% and the MIC (Pichia norvegensis) was 64 µg/mL (≈ 145 µM). The solubility [9] was 790 µg/mL (≈ 1790 µM), the Ratio (Albumin [10]) was 1.43 and the cytotoxicity at 24 h, 128 ug/ml [11] was 17.5%. The Activity (Calf thymus DNA) was “Dose-dependent effect”, the Kb (Albumin [12]) was 5.07 ×10⁴ L/mol and the cytotoxicity at 24 h, 16 ug/ml [13] was 6.7%. It also gave a logP [14] of -0.25, an MIC (Cyberlindnera jadinii) of 512 µg/mL (≈ 1160 µM) and a cytotoxicity at 24 h, 64 ug/ml [15] of 15.2%. For the same molecule, the Kb (Albumin [16]) was 5.63 ×10⁴ L/mol, the Kb (Albumin [17]) was 5.15 ×10⁴ L/mol and the MIC (Candida albicans) was 64 µg/mL (≈ 145 µM). For the same molecule, the Kb (Albumin [18]) was 3.61 ×10⁴ L/mol, the cytotoxicity at 24 h, 32 ug/ml [19] was 10.3% and the pKa [20] was 5.6. It also gave an MIC (Pseudomonas aeruginosa) of 4 µg/mL (≈ 9.08 µM) and an MIC (Staphylococcus aureus [21]) of 4 µg/mL (≈ 9.08 µM).
